Source: publication PMC11577639 (Journal of medicinal chemistry, 2024)
Where two headings read alike, the source gives them in different places. One block for each compound: values may come before it.

What was measured:
[1] = test system: N. fowleri (Nf69 strain, ATCC 30215) trophozoites; test: N. fowleri Nf69 dose-response growth inhibition; assay type: cell-based, Naegleria fowleri
[2] = test system: Human neuronal SH-SY5Y cells (ATCC CRL-2266); test: SH-SY5Y cytotoxicity assay; assay type: cell-based; conditions: Table 3; SH-SY5Y CC50 / Nf69 EC50
Mouse plasma stability = assay type: in vitro ADME; conditions: male, CD-1, mouse
Outline: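 Test compound added from DMSO stock to CD-1 mouse plasma (EDTA-K2, ≥20 male donors). Incubated at 37 °C for 0, 10, 30, 60 or 120 min. Protein precipitated with tolbutamide and labetalol in acetonitrile, then shaken and centrifuged. Supernatant diluted in water and analysed by LCMS with internal standard. Enalapril maleate, bisacodyl and procaine HCl as controls.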

Plasma protein binding = assay type: in vitro ADME; conditions: CD-1 mouse
Outline: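 96-well equilibrium dialysis against CD-1 male mouse plasma (EDTA-K2), test compound on donor side in triplicate, dialysis buffer on receiver side. Incubated 4 h at 37 °C, 5% CO2, slow shaking. Both sides sampled, diluted in acetonitrile containing tolbutamide, labetalol, metformin and internal standard, centrifuged and analysed by LC-MS/MS. Warfarin as positive control.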

[3] = BBB parallel artificial membrane permeation assay; assay type: in vitro ADME; conditions: for BBB PAMPA CNS class: classified against positive and negative controls
Outline: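 Porcine polar brain lipid in dodecane coated on filter membrane. Test compound from DMSO stock diluted in PBS pH 7.4 in donor wells, PBS acceptor, room temperature incubation. Donor and filter-well concentrations measured by HPLC. Verapamil, clonidine, hydrocortisone and theophylline as […]. Pe > 15 nm/s scored CNS+, ≤ 15 CNS-.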

Mouse pharmacokinetics = assay type: in vivo, female CD-1 mice; conditions: female, CD-1, mouse, plasma, iv, 11 mg/kg
Outline: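 Female CD-1 mice, n = 3/group. First study: single IV 11.1 mg/kg or PO 10.7 mg/kg (fasted), 10% NMP/20% cremophor EL/70% water, plasma at 0.5, 2, 4, 8, 12 h, brain homogenised in MeOH/PBS at 12 h. Second: fasted, IP 44 mg/kg suspension in 10% DMSO/30% cremophor EL/60% water, plasma at 2 and 4 h. LC-MS/MS, verapamil internal standard. LLOQ 1 ng/mL plasma, 10 ng/g brain.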

[4] = SH-SY5Y cytotoxicity assay; assay type: cell-based, human; conditions: human, SH-SY5Y neuroblastoma cells

Compound: CN1CC[C@H]2c3nc4ccc(Cl)cc4c(=O)n3CC[C@H]21 (racemic) [31a, (±)-(3aR,12bR)-9-Chloro-3-methyl-2,3,3a,4,5,12b-hexahydropyrrolo[3′,2′:3,4]pyrido[2,1-b]quinazolin-7(1H)-one]
- EC50 ([1]; read-out: EC50, N. fowleri Nf69, tested up to 10 μM): > 10 µM

Compound: CN1CCC[C@@H]2c3nc4ccc(C(F)(F)F)cc4c(=O)n3CC[C@H]21 (racemic) [±−15b, (±)-(4aR,13bS)-4-Methyl-10-(trifluoromethyl)-1,2,3,4,4a,5,6,13b-octahydro-8H-[1,6]naphthyridino[5,6-b]-quinazolin-8-one]
- SI (selectivity index, CC50/EC50) [2]: >18.2

Compound: CN1CCC[C@@H]2c3nc4ccc(Cl)cc4c(=O)n3CC[C@H]21 (racemic) [±−16b]
- SI (selectivity index, CC50/EC50) [2]: >20.0

Compound: CN1CCC[C@@H]2c3nc4cc(Cl)c(Cl)cc4c(=O)n3CC[C@H]21 (racemic) [±−21b, (±)-(4aR,13bS)-10,11-Dichloro-4-methyl-1,2,3,4,4a,5,6,13b-octahydro-8H-[1,6]naphthyridino[5,6-b]quinazolin-8-one]
- SI (selectivity index, CC50/EC50) [2]: >100

Compound: CN1CCC[C@@H]2c3nc4ccc(C(F)(F)F)cc4c(=O)n3CC[C@H]21 (single isomer, unassigned) [trans-15b-ent-1]
- SI (selectivity index, CC50/EC50) [2]: >80.0

Compound: CN1CCC[C@@H]2c3nc4ccc(Cl)cc4c(=O)n3CC[C@H]21 (single isomer, unassigned) [trans-16b-ent-1]
- SI (selectivity index, CC50/EC50) [2]: >71.4

- half-life (Mouse plasma stability): > 4.82 h
- plasma protein binding (Plasma protein binding): 74% bound
- BBB PAMPA CNS class [3]: CNS+ (Pe > 15 nm/s = CNS+)
- clearance at 12 h (Mouse pharmacokinetics): 40.8 ± 7.6 mL/min/kg
Compound: COc1cc2nc3n(c(=O)c2cc1Cl)CC[C@H]1[C@H]3CCCN1CC1COC1 (single isomer, unassigned) [trans-57b-ent-2]

Compound: COc1cc2nc3n(c(=O)c2cc1Cl)CC[C@@H]1[C@@H]3CCCN1CC(C)C (single isomer, unassigned) [trans-62b-ent-1]
- SI (selectivity index, CC50/EC50) [2]: >32.3

- EC50 ([1]; Naegleria fowleri, ATCC30215): 35.7 ± 9.1 µM
Compound: CCCCCCCCCCCCCCCCOP(=O)([O-])OCC[N+](C)(C)C [miltefosine, reference compound]

Compound: CN1CCC[C@H]2c3nc4ccc(C(F)(F)F)cc4c(=O)n3CC[C@@H]21 [trans-15b-ent-2, (4aS,13bR)-4-Methyl-10-(trifluoromethyl)-1,2,3,4,4a,5,6,13b-octahydro-8H-[1,6]naphthyridino[5,6-b]quinazolin-8-one]
- SI (selectivity index, CC50/EC50) [2]: >4.7
- CC50 at 72 h [4]: > 20 µM

Compound: CN1CCC[C@H]2c3nc4ccc(Cl)cc4c(=O)n3CC[C@@H]21 [trans-16b-ent-2, (4aS,13bR)-10-Chloro-4-methyl-1,2,3,4,4a,5,6,13b-octahydro-8H-[1,6]naphthyridino[5,6-b]quinazolin-8-one]
- SI (selectivity index, CC50/EC50) [2]: >5.0
- CC50 at 72 h [4]: > 20 µM

Compound: CN1CCC[C@H]2c3nc4cc(Cl)c(Cl)cc4c(=O)n3CC[C@@H]21 [trans-21b-ent-2, (4aS,13bR)-10,11-Dichloro-4-methyl-1,2,3,4,4a,5,6,13b-octahydro-8H-[1,6]naphthyridino[5,6-b]quinazolin-8-one]
- SI (selectivity index, CC50/EC50) [2]: >7.7
- CC50 at 72 h [4]: > 20 µM

- plasma protein binding (Plasma protein binding): 74% bound
- BBB PAMPA, Peavg ([3]; averaged data from duplicate runs, 4 h): 18.2 ×10⁻⁶ cm/s
- BBB PAMPA CNS class [3]: CNS+ (Pe > 15 nm/s = CNS+)
Compound: COc1cc2nc3n(c(=O)c2cc1Cl)CC[C@@H]1[C@@H]3CCCN1CC1COC1 [trans-57b-ent-1, (4aR,13bS)-10-Chloro-11-methoxy-4-(oxetan-3-ylmethyl)-1,2,3,4,4a,5,6,13b-octahydro-8H-[1,6]naphthyridino[5,6-b]-quinazolin-8-one]
- SI (selectivity index, CC50/EC50) [2]: >40.8
